This is an account of results in article PMC3286645 (Carbohydrate Research, 2011).

Molecules are shown by their SMILES. Where two headings read alike, the source gives them in different places.

Data set [1] in a line: Thermogravimetric analysis. In kind it is physicochemical. The settings on record: TGA; for Temperature of solvent loss: 10 °C/min under nitrogen; for Number of water molecules: from weight loss; for Percent weight loss: solvent loss. A digest of the protocol:
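Instrument calibrated with indium and aluminum. 2.5 mg to 4.5 mg of each test compound in an alumina crucible, heated from 25 °C to 200 °C at 10 °C/min under nitrogen flowing at 2 mL/min; weight loss recorded against temperature.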

The subject of data set [2] is Hs27 cells. The data set is described as follows: MTS cell viability assay in Hs27 cells. Type of data set: cell-based. In general terms: Tetrazolium dyes change colour on reduction, which living cells bring about.
For data set [3] the following is noted: cited from earlier work.
In data set [4] the test system is HaCaT cells. The data set is described as follows: MTS cell viability assay in HaCaT cells. Type of data set: cell-based, human.
Data set [5] can be described thus: Differential scanning calorimetry. The conditions noted are these: DSC; for Mp (transition from solid crystalline phase to liquid crystalline phase): first phase transition; for Cp (clearing point): liquid crystalline phase to liquid melt phase. In kind it is physicochemical. A digest of the protocol:
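Dry test compounds kept under vacuum against moisture uptake; 1.0 to 1.5 mg weighed into Tzero aluminum pans sealed with hermetic lids, empty sealed pan as reference. Instrument calibrated with indium for temperature and enthalpy. Scanned 20°C to 250°C at 2.5°C/min; phase transitions taken from the thermograms.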
(In general: DSC measures the heat that a sample takes up or gives off during a temperature scan.)

Data set [6] deals with Jurkat cells. Description: MTS cell viability assay in Jurkat cells. Type of data set: cell-based.
In data set [7] the test system is Jurkat cells. The data set is described as follows: Apoptosis assay. In kind it is cell-based.
Data set [8] can be described thus: Solubility of stock solutions in DMSO and in cell culture medium. Type of data set: physicochemical. The settings on record: 100 mM stock solution in dimethyl sulfoxide. In a few lines: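 Test compounds and the octylthioglucoside reference were each made up as 100 mM stocks in DMSO. Solubility was judged by eye. An aliquot of each stock was added to cell culture medium, vortexed for 5 sec, centrifuged at 1,400 rpm for 1 min, and checked for precipitate. Stocks that precipitated were diluted further before cytotoxicity testing.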

The mark [9] stands for this setting: Hs27 cells, MTS assay, 20 h exposure.
Setting [10] is: HaCaT cells, MTS assay, 20 h exposure.
Setting [11] is: Jurkat cells, MTS assay, 20 h exposure.

For the molecule `CCCCCCO[C@@H]1OC[C@@H](O)[C@H](O)[C@H]1O` [Compound 9a, Hexyl β-D-xylopyranoside], in data set [1], the “Decomposition Temperature” value was determined as 262.8 ± 4.34 °C, the “Temperature of solvent loss” value amounted to 81.74 ± 0.41 °C, the “Number of water molecules” value was 0.4 and the Percent weight loss is recorded as 2.50±0.66%.
Consider `CCCCCCCCO[C@@H]1OC[C@@H](O)[C@H](O)[C@H]1O` [Compound 9b, Octyl β-D-xylopyranoside], for which the “toxicity (cell viability) in words” value in data set [2] (setting [9]), in data set [4] (setting [10]) and in data set [6] (setting [11]) was “moderate toxicity” each time. Further, the figures for the “Cp (clearing point)” value in data set [3] (reported previously ref 23), in data set [3] (reported previously ref 24) and in data set [5] were 96.9 °C, 103.3 °C and 99.4 °C, respectively. The “Mp (transition from solid crystalline phase to liquid crystalline phase)” value in data set [3] (reported previously ref 23) is 64.5 °C; in data set [3] (reported previously ref 24) it was 67.5 °C; in data set [5] it was 72.5 °C. In addition, the “Decomposition Temperature” value in data set [1] worked out at 267.1 ± 9.15 °C. Moreover, in data set [1], the “Temperature of solvent loss” value was found to be 85.32 ± 0.55 °C. In addition, the “Number of water molecules” value in data set [1] came out at 0.5. In data set [1], this molecule registered a Percent weight loss of 2.35±0.91%.
As for `CCCCCCCCCCO[C@@H]1OC[C@@H](O)[C@H](O)[C@H]1O` [Compound 9c, Decyl β-D-xylopyranoside], in data set [2] (setting [9]), the “toxicity (cell viability) in words” value is on record as “moderate toxicity”. In data set [1], the “Decomposition Temperature” value came out at 277.2 ± 11.5 °C, the “Temperature of solvent loss” value was 96.63 ± 0.44 °C, the “Number of water molecules” value worked out at 0.5 and the Percent weight loss amounted to 2.69±0.07%. Further, in data set [4] (setting [10]), the “toxicity (cell viability) in words” value was “moderate toxicity”. For the same molecule, the “toxicity (cell viability) in words” value in data set [6] (setting [11]) was “moderate toxicity”.
With `CCCCCCCCCCCCO[C@@H]1OC[C@@H](O)[C@H](O)[C@H]1O` [Compound 9d, Dodecyl β-D-xylopyranoside], in data set [1], the “Decomposition Temperature” value was determined as 290.4 ± 10.5 °C, the “Temperature of solvent loss” value stood at 86.35 ± 0.98 °C, the “Number of water molecules” value is given as 0.3 and the Percent weight loss was 1.56±0.09%.
As for `CCCCCCCCCCCCCCO[C@@H]1OC[C@@H](O)[C@H](O)[C@H]1O` [Compound 9e, Tetradecyl β-D-xylopyranoside], in data set [1], the “Decomposition Temperature” value came out at 294.8 ± 7.15 °C, the “Temperature of solvent loss” value is 100.1 ± 2.93 °C, the “Number of water molecules” value was 0.5 and the Percent weight loss is given as 1.87±1.08%.
`CCCCCCCCCCCCCCCCO[C@@H]1OC[C@@H](O)[C@H](O)[C@H]1O` [Compound 9f, Hexadecyl β-D-xylopyranoside]: in data set [1], the “Temperature of solvent loss” value was found to be 103.4 ± 1.95 °C, the “Number of water molecules” value is listed as 0.3 and the Percent weight loss is on record as 1.24±0.49%.
As for `O[C@@H]1[C@@H](O)[C@H](OCCC(F)(F)C(F)(F)C(F)(F)C(F)(F)C(F)(F)C(F)(F)F)OC[C@H]1O` [Compound 9g, 3,3,4,4,5,5,6,6,7,7,8,8,8-Tridecafluorooctyl β-D-xylopyranoside], the “toxicity (cell viability) in words” value in data set [2] is given as “moderate toxicity”. Moreover, the “mode of cell death” value in data set [7] was “apoptosis and not necrosis”. In data set [1], the “Temperature of solvent loss” value was determined as 50.57 ± 1.64 °C, the “Number of water molecules” value is 0.9 and the Percent weight loss amounted to 2.64±0.83%. Also, in data set [4], the “toxicity (cell viability) in words” value is “moderate toxicity”. Also, in data set [5], the “Mp (transition from solid crystalline phase to liquid crystalline phase)” value was 105.1 °C and the “Cp (clearing point)” value is 147.0 °C. Also, in data set [6], the “toxicity (cell viability) in words” value was “moderate toxicity”.
On to `CCCCCCCCS[C@@H]1O[C@H](CO)[C@@H](O)[C@H](O)[C@H]1O` [OTG, octylthioglucoside, reference compound], for which the “toxicity (cell viability) in words” value in data set [2] (setting [9]) and in data set [6] (setting [11]) was “moderate toxicity” throughout. Also, the “solubility in DMSO” value in data set [8] is reported as “readily soluble”.
